Active and inactive are the calls of the source. No cut-off for these calls is given here.

From ChEMBL document CHEMBL1250448, “Inhibitor hijacking of Akt activation” (Nat Chem Biol, 2009) come the findings set out here.

Test [1] addresses RAC-alpha serine/threonine-protein kinase (Homo sapiens, UniProt P31749). The experiment in a line: Induction of AKT1 Ser473 phosphorylation expressed in IGF1-stimulated HEK293 cells treated 20 mins before IGF1 stimulation by immunoblotting. The format is cell-based. In short, it runs like this:
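HEK293 cells (not transfected), serum-starved overnight, then given inhibitor for 20 min before 50 ng/ml IGF-1 for a further 10 min. Cells detached in ice-cold Ca/Mg-free PBS with 0.04% EDTA and lysed in Tris pH 7.5 Triton buffer with protease/phosphatase inhibitors. Lysates cleared at 14000 g, protein equalised by Bradford, and pThr308, pSer473 and GSK3β pSer9 read by immunoblot with ECL.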

Test [2] relates to Receptor-type tyrosine-protein kinase FLT3 (Homo sapiens), P36888 [D835Y]. Put plainly: Inhibition of FLT3 D835Y mutant at 1 uM in presence of 10 uM ATP by Select Screen kinase assay relative to untreated control. In short, it runs like this: (§1)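 Part of a 220-kinase panel of purified kinases, each tested with compound at 1 μM. Percent inhibition was measured in the Invitrogen SelectScreen profiling assay.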

The target of test [3] is Calcium/calmodulin-dependent protein kinase type II subunit delta (Homo sapiens) (UniProt Q13557). The experiment in a line: Inhibition of CAMK2D at 1 uM in presence of 10 uM ATP by Select Screen kinase assay relative to untreated control. The gist of the method:
(§2)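 Single-point screen at 1 μM against a panel of 220 purified kinases, run by Invitrogen staff as a SelectScreen profiling service. Read-out is percent inhibition of kinase activity.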

The target in test [4] is Protein kinase C delta type (Homo sapiens) (UniProt Q05655). Put plainly: Inhibition of PRKCD at 1 uM in presence of 10 uM ATP by Select Screen kinase assay relative to untreated control. The gist of the method: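 Profiling panel of 220 purified kinases (SelectScreen), each compound tested at 1 μM. Read-out is percent inhibition of kinase activity.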
Protein kinase C delta type (Homo sapiens), sequence (Q05655 whole entry, looked up): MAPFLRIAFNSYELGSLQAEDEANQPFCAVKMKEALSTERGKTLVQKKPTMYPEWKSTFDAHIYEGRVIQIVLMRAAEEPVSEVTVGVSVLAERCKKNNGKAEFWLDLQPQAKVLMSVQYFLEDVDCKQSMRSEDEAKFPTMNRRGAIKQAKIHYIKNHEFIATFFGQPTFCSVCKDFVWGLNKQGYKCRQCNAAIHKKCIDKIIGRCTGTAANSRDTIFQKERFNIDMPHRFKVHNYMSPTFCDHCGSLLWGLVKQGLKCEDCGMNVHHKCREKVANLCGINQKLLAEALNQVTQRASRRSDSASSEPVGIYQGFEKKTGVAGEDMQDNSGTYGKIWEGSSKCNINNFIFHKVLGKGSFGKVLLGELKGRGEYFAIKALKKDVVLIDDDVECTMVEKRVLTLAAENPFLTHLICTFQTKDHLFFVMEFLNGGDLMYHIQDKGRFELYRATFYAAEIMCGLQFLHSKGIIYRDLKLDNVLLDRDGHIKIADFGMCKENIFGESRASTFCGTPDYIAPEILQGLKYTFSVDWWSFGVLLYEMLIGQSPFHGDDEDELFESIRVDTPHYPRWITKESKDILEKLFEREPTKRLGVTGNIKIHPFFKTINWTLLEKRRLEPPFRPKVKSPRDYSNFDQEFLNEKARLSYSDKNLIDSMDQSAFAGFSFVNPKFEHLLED
The subject of test [5] is Tyrosine-protein kinase ABL1 (Homo sapiens), P00519 [T315I]. Put plainly: Inhibition of ABL1 T315I mutant at 1 uM in presence of 10 uM ATP by Select Screen kinase assay relative to untreated control. In short, it runs like this: as §2
The subject of test [6] is Tyrosine-protein kinase ABL1 (Homo sapiens), P00519 [G250E]. The experiment in a line: Inhibition of ABL1 G250E mutant at 1 uM in presence of 10 uM ATP by Select Screen kinase assay relative to untreated control. In short, it runs like this: as §2
For test [7], the target named is Cyclin-dependent kinase 2/cyclin A (Homo sapiens) (UniProt P24941+P20248+P78396). The experiment in a line: Inhibition of CDK2/cyclin A at 1 uM in presence of 10 uM ATP by Select Screen kinase assay relative to untreated control. The format is protein-complex assay. In short, it runs like this: as §2
Test [8] concerns the target Ribosomal protein S6 kinase alpha-1 (Homo sapiens) (UniProt Q15418). Put plainly: Inhibition of RPS6KA1 at 1 uM in presence of 100 uM ATP by Select Screen kinase assay relative to untreated control.
For test [9], the target named is cGMP-dependent protein kinase 2 (Homo sapiens) (UniProt Q13237). The experiment in a line: Inhibition of PRKG2 at 1 uM in presence of 10 uM ATP by Select Screen kinase assay relative to untreated control.
Test [10] addresses Beta-adrenergic receptor kinase 1 (Homo sapiens) (UniProt P25098). Put plainly: Inhibition of ADRBK1 at 1 uM in presence of 10 uM ATP by Select Screen kinase assay relative to untreated control. The gist of the method: as §2
Test [11] addresses Misshapen-like kinase 1 (Homo sapiens) (UniProt Q8N4C8). Put plainly: Inhibition of MINK1 at 1 uM in presence of 10 uM ATP by Select Screen kinase assay relative to untreated control.
For test [12], the system named is Proto-oncogene tyrosine-protein kinase receptor Ret (Homo sapiens), P07949 [V804L]. Put plainly: Inhibition of RET V804L mutant at 1 uM in presence of 10 uM ATP by Select Screen kinase assay relative to untreated control. In short, it runs like this:
(§3)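 Commercial SelectScreen profiling panel of 220 purified kinases. Each kinase was tested at a single inhibitor concentration of 1 μM, and activity was expressed as percent inhibition.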

For test [13], the target named is Serine/threonine-protein kinase Nek2 (Homo sapiens) (UniProt P51955). Put plainly: Inhibition of NEK2 at 1 uM in presence of 10 uM ATP by Select Screen kinase assay relative to untreated control.
Serine/threonine-protein kinase Nek2 (Homo sapiens), sequence (P51955 whole entry): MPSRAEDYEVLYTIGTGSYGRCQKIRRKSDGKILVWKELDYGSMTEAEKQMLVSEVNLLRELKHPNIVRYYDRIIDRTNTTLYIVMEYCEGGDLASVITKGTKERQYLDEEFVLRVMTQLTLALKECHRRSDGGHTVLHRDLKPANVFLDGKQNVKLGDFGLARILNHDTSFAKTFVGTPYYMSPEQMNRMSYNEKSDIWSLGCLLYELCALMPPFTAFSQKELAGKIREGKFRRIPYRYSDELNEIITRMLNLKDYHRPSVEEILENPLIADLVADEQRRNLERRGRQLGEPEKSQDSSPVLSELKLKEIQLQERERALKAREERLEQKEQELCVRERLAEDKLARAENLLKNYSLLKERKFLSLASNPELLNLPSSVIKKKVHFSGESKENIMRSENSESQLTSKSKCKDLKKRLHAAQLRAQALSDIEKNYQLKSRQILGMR
Test [14] has as its target Serine/threonine-protein kinase D2 (Homo sapiens) (UniProt Q9BZL6). Put plainly: Inhibition of PRKD2 at 1 uM in presence of 10 uM ATP by Select Screen kinase assay relative to untreated control.
The test system of test [15] is Tyrosine-protein kinase ABL1 (Homo sapiens), P00519 [Y253F]. Put plainly: Inhibition of ABL1 Y253F mutant at 1 uM in presence of 10 uM ATP by Select Screen kinase assay relative to untreated control. In short, it runs like this:
as §2

The target in test [16] is Insulin receptor (Homo sapiens) (UniProt P06213). Put plainly: Inhibition of INSR at 1 uM in presence of 10 uM ATP by Select Screen kinase assay relative to untreated control.
Insulin receptor (Homo sapiens), sequence (P06213 28-758 limits assumed): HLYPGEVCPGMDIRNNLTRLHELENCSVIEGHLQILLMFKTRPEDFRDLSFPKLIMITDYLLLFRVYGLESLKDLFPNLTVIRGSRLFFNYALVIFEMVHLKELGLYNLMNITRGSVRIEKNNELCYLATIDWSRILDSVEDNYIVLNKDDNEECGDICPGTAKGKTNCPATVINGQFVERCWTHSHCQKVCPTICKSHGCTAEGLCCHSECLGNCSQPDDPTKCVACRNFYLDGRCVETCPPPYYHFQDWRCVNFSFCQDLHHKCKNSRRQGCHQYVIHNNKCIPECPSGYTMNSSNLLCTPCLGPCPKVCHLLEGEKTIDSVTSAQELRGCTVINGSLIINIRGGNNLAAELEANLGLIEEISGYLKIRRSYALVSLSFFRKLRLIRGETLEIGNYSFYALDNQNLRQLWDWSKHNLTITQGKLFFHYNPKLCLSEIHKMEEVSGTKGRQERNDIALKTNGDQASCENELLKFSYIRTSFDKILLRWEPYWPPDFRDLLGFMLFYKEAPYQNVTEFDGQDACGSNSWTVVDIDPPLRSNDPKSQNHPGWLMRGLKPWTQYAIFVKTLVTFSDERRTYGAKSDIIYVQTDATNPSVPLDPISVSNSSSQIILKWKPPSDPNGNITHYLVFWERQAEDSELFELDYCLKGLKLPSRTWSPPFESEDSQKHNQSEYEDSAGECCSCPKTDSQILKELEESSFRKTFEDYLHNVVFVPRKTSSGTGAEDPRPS
Insulin receptor (Homo sapiens), sequence (P06213 763-1382 limits assumed): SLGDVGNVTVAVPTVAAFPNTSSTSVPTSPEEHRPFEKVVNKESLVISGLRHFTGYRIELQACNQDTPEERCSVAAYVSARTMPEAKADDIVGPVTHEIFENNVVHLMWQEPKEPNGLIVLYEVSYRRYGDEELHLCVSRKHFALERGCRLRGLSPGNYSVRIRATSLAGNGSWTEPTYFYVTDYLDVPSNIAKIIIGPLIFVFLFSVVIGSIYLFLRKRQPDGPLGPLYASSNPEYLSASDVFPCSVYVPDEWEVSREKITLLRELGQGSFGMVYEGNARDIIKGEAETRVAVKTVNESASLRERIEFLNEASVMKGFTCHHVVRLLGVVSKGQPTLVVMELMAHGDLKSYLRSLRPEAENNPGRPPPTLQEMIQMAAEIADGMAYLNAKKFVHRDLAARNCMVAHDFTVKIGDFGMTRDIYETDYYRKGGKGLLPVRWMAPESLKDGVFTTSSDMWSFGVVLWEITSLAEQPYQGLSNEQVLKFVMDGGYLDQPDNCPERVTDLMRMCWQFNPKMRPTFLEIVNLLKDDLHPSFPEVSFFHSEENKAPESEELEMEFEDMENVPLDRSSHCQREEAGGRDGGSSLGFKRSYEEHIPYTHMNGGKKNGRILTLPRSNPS
Test [17] deals with Tyrosine-protein kinase JAK2 (Homo sapiens) (UniProt O60674). Put plainly: Inhibition of JAK2 at 1 uM in presence of 10 uM ATP by Select Screen kinase assay relative to untreated control. The gist of the method: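 Single-concentration profiling at 1 μM against a panel of 220 purified kinases, run as an outsourced SelectScreen kinase profiling service. Activity is expressed as percent inhibition.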

In test [18] the target is Serine/threonine-protein kinase MRCK alpha (Homo sapiens) (UniProt Q5VT25). The experiment in a line: Inhibition of CDC42 binding protein alpha at 1 uM in presence of 10 uM ATP by Select Screen kinase assay relative to untreated control. In short, it runs like this:
as §2

The target in test [19] is Ephrin type-A receptor 3 (Homo sapiens) (UniProt P29320). Put plainly: Inhibition of EPHA3 at 1 uM in presence of 10 uM ATP by Select Screen kinase assay relative to untreated control. In short, it runs like this: as §1
In test [20] the target is Aurora kinase A (Homo sapiens) (UniProt O14965). The experiment in a line: Inhibition of STK6 at 1 uM in presence of 10 uM ATP by Select Screen kinase assay relative to untreated control. The gist of the method: as §3
Test [21] has as its target Serine/threonine-protein kinase Chk1 (Homo sapiens) (UniProt O14757). The experiment in a line: Inhibition of CHEK1 at 1 uM in presence of 10 uM ATP by Select Screen kinase assay relative to untreated control. In short, it runs like this:
as §2

For test [22], the target named is Protein kinase C beta type (Homo sapiens) (UniProt P05771). The experiment in a line: Inhibition of PRKCB1 at 1 uM in presence of 10 uM ATP by Select Screen kinase assay relative to untreated control.
The target of test [23] is Protein kinase C eta type (Homo sapiens) (UniProt P24723). The experiment in a line: Inhibition of PRKCH at 1 uM in presence of 10 uM ATP by Select Screen kinase assay relative to untreated control.
Test [24] has as its target Dual specificity protein kinase CLK2 (Homo sapiens) (UniProt P49760). The experiment in a line: Inhibition of CLK2 at 1 uM in presence of 10 uM ATP by Select Screen kinase assay relative to untreated control. The gist of the method:
as §1

Test [25] deals with Tyrosine-protein kinase FRK (Homo sapiens) (UniProt P42685). Put plainly: Inhibition of FRK at 1 uM in presence of 10 uM ATP by Select Screen kinase assay relative to untreated control. In short, it runs like this: as §1

Dual specificity protein kinase CLK2 (Homo sapiens), sequence (P49760 whole entry, looked up): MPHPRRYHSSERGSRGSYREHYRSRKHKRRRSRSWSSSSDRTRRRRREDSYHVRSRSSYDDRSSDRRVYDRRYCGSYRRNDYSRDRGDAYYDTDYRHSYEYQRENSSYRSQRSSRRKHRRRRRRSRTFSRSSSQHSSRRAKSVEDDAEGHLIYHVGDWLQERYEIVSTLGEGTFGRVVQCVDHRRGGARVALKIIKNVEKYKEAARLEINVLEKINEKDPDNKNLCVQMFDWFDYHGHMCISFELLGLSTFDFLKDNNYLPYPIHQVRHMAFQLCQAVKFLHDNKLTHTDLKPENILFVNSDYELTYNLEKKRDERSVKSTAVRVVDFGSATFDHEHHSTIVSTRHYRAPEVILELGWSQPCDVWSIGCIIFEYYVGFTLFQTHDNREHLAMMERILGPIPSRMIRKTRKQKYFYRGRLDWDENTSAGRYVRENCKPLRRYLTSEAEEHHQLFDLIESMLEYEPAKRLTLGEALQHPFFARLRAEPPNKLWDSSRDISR
RAC-alpha serine/threonine-protein kinase, sequence (P31749 whole entry): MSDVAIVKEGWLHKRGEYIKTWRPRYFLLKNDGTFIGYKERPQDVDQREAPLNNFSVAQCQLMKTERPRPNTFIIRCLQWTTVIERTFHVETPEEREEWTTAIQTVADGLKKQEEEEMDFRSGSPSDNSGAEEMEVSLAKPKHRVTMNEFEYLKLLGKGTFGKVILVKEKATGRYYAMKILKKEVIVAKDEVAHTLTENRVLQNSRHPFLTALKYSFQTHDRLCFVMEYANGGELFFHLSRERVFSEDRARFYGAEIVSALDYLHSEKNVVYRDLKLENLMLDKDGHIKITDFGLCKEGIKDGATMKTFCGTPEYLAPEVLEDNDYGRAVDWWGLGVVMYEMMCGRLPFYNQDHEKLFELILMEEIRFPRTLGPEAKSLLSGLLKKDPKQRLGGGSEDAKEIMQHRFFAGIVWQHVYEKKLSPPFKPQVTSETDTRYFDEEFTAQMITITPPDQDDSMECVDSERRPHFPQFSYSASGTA
Proto-oncogene tyrosine-protein kinase receptor Ret (Homo sapiens), P07949 [V804L], sequence (P07949 whole entry V804L): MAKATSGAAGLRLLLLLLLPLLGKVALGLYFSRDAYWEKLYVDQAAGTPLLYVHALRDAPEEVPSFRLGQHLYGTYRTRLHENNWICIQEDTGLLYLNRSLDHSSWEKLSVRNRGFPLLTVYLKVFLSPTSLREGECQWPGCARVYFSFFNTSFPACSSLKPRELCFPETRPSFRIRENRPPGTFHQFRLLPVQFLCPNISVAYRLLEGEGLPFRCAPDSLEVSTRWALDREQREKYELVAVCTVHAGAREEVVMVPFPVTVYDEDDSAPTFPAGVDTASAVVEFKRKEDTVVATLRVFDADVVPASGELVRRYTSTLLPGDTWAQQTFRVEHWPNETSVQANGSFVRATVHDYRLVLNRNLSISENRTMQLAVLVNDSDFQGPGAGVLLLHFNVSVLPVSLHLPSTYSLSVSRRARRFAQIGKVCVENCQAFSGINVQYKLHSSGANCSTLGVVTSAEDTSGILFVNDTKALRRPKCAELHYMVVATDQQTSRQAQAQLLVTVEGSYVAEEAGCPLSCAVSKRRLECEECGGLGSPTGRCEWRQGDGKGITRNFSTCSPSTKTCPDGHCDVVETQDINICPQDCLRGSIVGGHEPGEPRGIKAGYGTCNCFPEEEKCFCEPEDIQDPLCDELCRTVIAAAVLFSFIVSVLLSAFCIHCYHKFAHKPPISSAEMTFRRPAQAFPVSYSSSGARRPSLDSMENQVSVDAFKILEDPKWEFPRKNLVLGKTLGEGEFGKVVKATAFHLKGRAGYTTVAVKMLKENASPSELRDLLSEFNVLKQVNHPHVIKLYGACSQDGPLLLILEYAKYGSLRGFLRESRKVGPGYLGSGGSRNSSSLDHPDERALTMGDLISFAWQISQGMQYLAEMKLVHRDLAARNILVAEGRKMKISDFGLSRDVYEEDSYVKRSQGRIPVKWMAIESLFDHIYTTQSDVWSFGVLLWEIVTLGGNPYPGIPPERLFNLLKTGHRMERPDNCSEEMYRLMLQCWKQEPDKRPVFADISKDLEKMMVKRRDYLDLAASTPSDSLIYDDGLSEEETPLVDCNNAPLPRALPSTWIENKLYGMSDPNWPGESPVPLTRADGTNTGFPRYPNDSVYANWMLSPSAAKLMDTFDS
Serine/threonine-protein kinase Chk1 (Homo sapiens), sequence (O14757 whole entry): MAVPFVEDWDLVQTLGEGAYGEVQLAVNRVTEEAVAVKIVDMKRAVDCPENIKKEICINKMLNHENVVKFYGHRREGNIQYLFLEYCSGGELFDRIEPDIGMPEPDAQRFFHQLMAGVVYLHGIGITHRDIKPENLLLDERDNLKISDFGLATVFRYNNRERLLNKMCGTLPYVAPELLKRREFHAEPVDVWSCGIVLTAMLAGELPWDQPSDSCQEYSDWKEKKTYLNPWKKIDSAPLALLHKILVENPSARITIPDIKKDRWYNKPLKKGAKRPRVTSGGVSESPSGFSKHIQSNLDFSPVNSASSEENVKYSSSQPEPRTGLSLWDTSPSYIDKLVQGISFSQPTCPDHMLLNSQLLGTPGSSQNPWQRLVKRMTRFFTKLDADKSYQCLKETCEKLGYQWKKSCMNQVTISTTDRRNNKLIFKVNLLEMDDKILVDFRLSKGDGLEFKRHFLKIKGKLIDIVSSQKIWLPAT

Consider `CCCc1cc(-c2cncc(OC[C@@H](N)Cc3c[nH]c4ccccc34)c2)cc2c(C)n[nH]c12`, for which the outcome in test [1] was inactive.
Broadly, the inhibition is the relative decrease from the control value, in per cent. As to `COc1ccccc1N1CCN(c2ncnc3[nH]nc(Br)c23)CC1`, the inhibition is 71% in [2]; 11% in [3]; -5% in test [4]; 8% in test [5]; 7% in test [6]; 2% in test [7]. Besides, the inhibition in test [8] amounted to 63%; in test [9], 92%; in test [10], 8%; in test [11], 71%; in [12], 66%; in [13], 21%. The inhibition in test [14] was 4%; in test [15] it was 12%; in [16] it was 3%; in test [17], -9%; in [18], -3%; in [19], 14%. For the same compound, the inhibition in test [20] was found to be 22%; in [21], 19%; in [22], 35%; in [23], 8%; in test [24], 85%; in test [25], 11%.
In the case of `O=C(NCCCNc1nc(Nc2cccc(NC(=O)N3CCCC3)c2)ncc1I)c1cccs1`, the inhibition in test [2] came to 100%; in [3] it was 85%; in test [4], 24%; in test [5], 40%; in [6] it was 18%; in test [7], 84%. In addition, the inhibition was 42% in test [8]; 29% in [9]; 15% in test [10]; 38% in test [11]; 93% in test [12]; 33% in test [13]. Besides, the inhibition was found to be 76% in test [14]; 36% in test [15]; 7% in test [16]; 74% in test [17]; 19% in test [18]; 13% in test [19]. Further, the inhibition in [20] is 97%; in test [21], 75%; in test [22], 28%; in test [23] it was 7%; in test [24], 70%; in [25] it was 16%.
As for `Cc1n[nH]c2ccc(-c3cncc(OC[C@@H](N)Cc4c[nH]c5ccccc45)c3)cc12`, the result in [1] was Active.
